Results: ChEMBL document CHEMBL3779830, “Diterpenoids from the Roots of Euphorbia fischeriana with Inhibitory Effects on Nitric Oxide Production” (J Nat Prod, 2016)

How the values were obtained:
RAW264.7 [1] = experiment: Inhibition of LPS-induced nitric oxide production in mouse RAW264.7 cells after 24 hrs by Griess assay; format: functional, cell-based; settings: RAW264.7, 24 h
In short: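 RAW 264.7 cells seeded at 2 × 10^6 cells/mL and stimulated with 1 μg/mL LPS, with or without compounds, for 24 h at 37 °C. Cell-free supernatant was mixed 1:1 with Griess reagent (2% sulfanilamide in 5% phosphoric acid plus 0.2% N-(1-naphthyl)ethylenediamine). Nitrite was read at 550 nm against sodium nitrite standards. Aminoguanidine and indomethacin were positive controls. Means ± SD from triplicate experiments.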

RAW264.7 [2] = experiment: Cytotoxicity against mouse RAW264.7 cells assessed as cell viability at nitric oxide IC50 level by MTT assay; format: cell-based
In short: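 Viability was read by MTT colorimetric assay on the cells remaining after the NO assay. That assay seeded RAW 264.7 cells at 2 × 10^6 cells/mL and stimulated them with 1 μg/mL LPS, with or without compounds, for 24 h at 37 °C.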

Compound	IC50 (RAW264.7 [1]) [µM]	Activity (RAW264.7 [2])
C=C[C@]1(C)CC[C@@]2(C)c3cc(O)c(O)c(C)c3CC[C@@H]2C1	7.4	Non-toxic
C=C[C@]1(C)CC[C@]2(C)[C@H](CC[C@H]3[C@@](C)(CO)C(=O)C=C[C@]32O)C1		Non-toxic
C=C[C@]1(C)CC[C@@]2(C)C3=CC(=O)O[C@@H]3C(C)(C)C[C@H](O)[C@@H]2C1	> 20	Non-toxic
CC1=C2C(=O)C3=C([C@@H](O)[C@H]2OC1=O)[C@]1(C)CCCC(C)(C)[C@H]1CC3	> 20	Non-toxic
C=C1C[C@@]23CC[C@@H]4C(C)(C)C(=O)CC[C@@]4(C)[C@@H]2C[C@@H]1[C@@H](O)C3=O	> 20	Non-toxic
C[C@H]1C[C@]2(OC(=O)/C=C/c3ccccc3)C(=O)/C(CO)=C/[C@@H]3[C@H](CC[C@@]4(C)O[C@H]4[C@H]2[C@H]1O)C3(C)C	9.4	Non-toxic
COc1ccc2c(c1)c(CC(=O)O)c(C)n2C(=O)c1ccc(Cl)cc1 [INDOMETHACIN]	12.5	
CC1=C[C@]23C(=O)[C@@H](C=C(CO)[C@@H](O)[C@]2(O)[C@H]1O)[C@H]1[C@@H](C[C@H]3C)C1(C)C [INGENOL]	> 20	Non-toxic
N=C(N)NN [PIMAGEDINE]	18.7	

Second part, led by results:

IC50 (RAW264.7 [1]) [µM]	Compound	Activity (RAW264.7 [2])
5.6	CC1=C2[C@H](OC1=O)[C@H](O)[C@H]1[C@]3(C)CCCC(C)(C)[C@H]3CC[C@@]1(O)[C@H]2O	Non-toxic
> 20	CC1=C2[C@@H](O)[C@@]3(O)CC[C@@H]4C(C)(C)CCC[C@@]4(C)[C@@H]3[C@@H](O)[C@H]2OC1=O	Non-toxic
12.6	CC1=C2[C@H]3O[C@]34CC[C@@H]3C(C)(C)CCC[C@@]3(C)[C@@H]4[C@@H](O)[C@H]2OC1=O	Non-toxic
> 20	CC1=C2[C@@H](O)C3=C([C@@H](O)[C@H]2OC1=O)[C@]1(C)CCCC(C)(C)[C@H]1CC3	Non-toxic
> 20	CC1=C2[C@@H](O)C3=CC[C@@H]4C(C)(C)CCC[C@@]4(C)[C@@H]3[C@@H](O)[C@H]2OC1=O	Non-toxic
> 20	CC1=C2C=C3CC[C@@H]4C(C)(C)CCC[C@@]4(C)[C@@H]3[C@H](O)[C@H]2OC1=O	Non-toxic
> 20	CC1=C2C=C3[C@@H](O)C[C@@H]4C(C)(C)CCC[C@@]4(C)[C@@H]3[C@@H](O)[C@H]2OC1=O	Non-toxic
